# Assay results as given in ChEMBL document CHEMBL4513216, “Probing the Open Global Health Chemical Diversity Library for Multistage-Active Starting Points for Next-Generation Antimalarials” (ACS Infect Dis, 2020).
# Assay: Toxicity liver stage against HepG2, at 10uM
# Assay type: cell-based
# Parameters: test concentration 10 uM, cell line HepG2-A16-CD81EGFP
# Details: human, HepG2-A16-CD81EGFP cells; read-out: INHIBITION
# How it was run: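 Uninfected HepG2-A16-CD81EGFP cells, 3 × 10^3 per well, 1536-well, plated on prespotted compound at 10 μM final, parasite-free screening media added to match infected plates; puromycin 10 μM positive, DMSO 0.5% negative; run in parallel with 48 h PbLuc assay at 37 °C, 5% CO2; viability by CellTiter-Glo luminescence, normalized to controls.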
row,Structure (SMILES),cytotoxicity at 10 µM [%]
1,c1ncn(Cc2cn3c(n2)CN(CC2CCCC2)CC3)n1,-127
2,CC(=O)N1CCO[C@@H]2CN(Cc3ccccc3F)C[C@@H]2C1,-108
3,Cn1nc(CN2CCCCC2)c2c1CN(C(=O)c1cccc(Cl)c1)C2,-1.35
4,Cc1ccc(C(=O)N[C@H]2CN(CCO)C[C@@H]2C2CC2)cc1Cl,6.93
5,O=C(c1ccn(COc2ccc(F)cc2)n1)N1CCCC1,6.25
6,CCN(Cc1c(F)cccc1F)C(=O)c1ccncc1O,-1.22
7,CCN1CC(C(=O)NCc2cccnc2-n2cccn2)CC1=O (stereo unspecified),0.796
8,COc1cccc2c1OCC(CNC(=O)Cc1cnccn1)C2 (stereo unspecified),-145
9,CCCOc1ncccc1CNc1nnc(C)c(C)c1C#N,-14.3
10,c1cncc(CN2CCn3cc(CN4CCCCC4)nc3C2)c1,-102
11,COCCN1CCn2cc(CNC(=O)c3cnn(C)c3)nc2C1,-3.09
12,CC(NS(=O)(=O)N(C)C(C)C)C(=O)N(C)C (stereo unspecified),7.95
13,CS(=O)(=O)N1CCN(C(=O)Cn2ccc3c(Cl)cccc32)CC1,20.6
14,Cc1ccccc1-c1noc(C2CC(C(C)C)=NO2)n1 (stereo unspecified),-14.6
15,O=C(c1cccc(O)c1)N1CCN(Cc2nnc(C3CCC3)o2)CC1,-8.52
16,O=C(NCCCn1nc2ccccn2c1=O)Nc1ccc(F)cc1F,-7.43
17,COC(=O)c1ccc(N(C)C2CCC2)nn1,19.8
18,Cc1noc(C(C)C)c1C(=O)N1CCC(n2cccn2)CC1,-4.32
19,Cc1cc(C(=O)N(C)Cc2cccs2)nc(N2CCOCC2)n1,4.45
20,Cc1ccc(CN2CCOC3(CCN(CC4CCOC4)CC3)C2)cc1 (stereo unspecified),-117
21,Cc1nc(C)c(C(=O)N2Cc3ccccc3OCC2Cn2ccnc2)o1 (stereo unspecified),7.92
22,NC(=O)C1CCN(C(C(=O)O)c2ccc(Cl)c(C(F)(F)F)c2)CC1 (stereo unspecified),-107
23,Nc1ccc(C(=O)N2CCCC(c3nccn3Cc3cscn3)C2)cn1 (stereo unspecified),-4.92

row,Structure (SMILES),cytotoxicity at 10 µM [%]
1,CC(=O)N1CCN(C(=O)c2cccc(OCc3cscn3)c2)CC1,-7.57
2,CNC(=O)C1Cn2ccnc2C2(CCN(Cc3ccncc3)CC2)O1 (stereo unspecified),-74.9
3,Cc1nc(SCC(=O)Nc2ccc(C(N)=O)cc2)c(C#N)c(C)c1C,-5.28
4,Cc1cccc(CN2CCCC2(C(N)=O)c2cnccn2)n1 (stereo unspecified),-21.9
5,c1csc(CN2Cc3nc(CN4CCCC4)oc3C2)c1,4.59
6,CC(C)(C)c1nc(NS(=O)(=O)c2cccc(F)c2)no1,-10.8
7,c1cncc(OCc2n[nH]c3c2CN(Cc2cccs2)C3)c1,-113
8,CCN1C(=O)C2(CCN(CCN(C)C)CC2)c2ccccc21,-112
9,O=C1NCCN(CC2CC2)C12CCN(Cc1ccco1)CC2,2.55
10,CCCc1n[nH]c(C2CN(CCCS(=O)(=O)N(C)C)CCO2)n1 (stereo unspecified),-11.9
11,CC(C)c1nc(CN(C)C(=O)CNC(N)=O)cs1,17.4
12,O=C(Nc1ccccc1N1CCOC1=O)N1CCc2sccc2C1,-5.55
13,O=C(Nc1cccnc1)[C@H]1C[C@@H]2CCN(Cc3nccs3)C[C@@H]2O1,-68.2
14,Cc1nnc2n1CC(CNCc1nc(-c3ccsc3)no1)CC2 (stereo unspecified),-4.68
15,CC(C)(C)CNS(=O)(=O)C1CS(=O)(=O)c2ccccc21 (stereo unspecified),14.3
16,COc1cc(C(=O)NC(CC(=O)O)c2cccs2)cc(OC)c1C (stereo unspecified),-19.1
17,O=C1CC(N(C(=O)c2ccc(F)c(C(F)(F)F)c2)C2CC2)C(=O)N1 (stereo unspecified),-10.5
18,COc1ncccc1CNC(=O)c1cccc(C)n1,-1.58
19,Cc1cc(-c2cnn(CCNC(=O)C3CC3)c2C2CC2)on1,11.7
20,CCn1cc(NC(=O)NCc2ccc3c(c2)OCO3)cn1,-1.1
21,Cn1cc(CN2CCCC3(CCCN3S(C)(=O)=O)C2)cn1 (stereo unspecified),2.08
22,Cc1noc([C@H]2COC[C@H]3CN(C(=O)Cc4ccc(F)cc4)C[C@H]32)n1,-21.1
23,Cn1ccnc1CN1CCCC(Cc2ccccn2)C1 (stereo unspecified),2.75

row,Structure (SMILES),cytotoxicity at 10 µM [%]
1,CCN1C(=O)CCCC12CCCN(C(=O)c1ccsc1)C2 (stereo unspecified),-153
2,c1c(CN2CCCC2)nc2n1CCN(CC1CC1)C2,-136
3,CN1CCC(NC(=O)c2cc(C3CCCCC3)nc3ccccc23)CC1,-1.25
4,c1ccc(CN2CC[C@@H]3[C@@H](CO[C@@H]3CNc3ncccn3)C2)nc1,-4.09
5,CCCc1cncnc1N1CCC(NCCc2ccc(O)cc2)CC1,2.47
6,CCn1c(CN(C)C)nnc1C1CCN(Cc2cccc(OC)c2)CC1,-13.6
7,CCOC(=O)c1n[nH]cc1-c1cncn1CCCn1nc(C)cc1C,-2.73
8,Cc1ccc(C(=O)N2CCOCC2)cc1NCc1ccsc1,-6.96
9,CC(=O)NCC1CCN(c2cc(C)nc(-c3ccncc3)n2)CC1,-1.36
10,Cc1cc(F)cc(NC(=O)N(C)CC(C)(CO)CO)c1,-1.44
11,O=C(Cn1cnc2ccccc2c1=O)Nc1cc(C2CC2)n[nH]1,49.4
12,Cc1cccc(CO[C@@H]2C[C@H]3CN(C(=O)c4cnccn4)CCN3C2)n1,-1.79
13,Cc1nn(CC(=O)O)c(C)c1NS(=O)(=O)c1cccc2ccccc12,-8.52
14,COc1cccc(CNCC2(COc3cccnc3)C[C@@H](O)[C@@H](O)C2)c1 (stereo partly specified),-5.57
15,CC(C)CN1CCNC(=O)C12CCN(S(=O)(=O)c1ccc(F)cc1)CC2,-3.16
16,CC(=O)c1cnc(N(C)Cc2cc(C)cc(C)n2)nc1C,8.81
17,CC(NC(=O)CCc1cccs1)c1nnc2n1CCCCC2 (stereo unspecified),-7.59
18,Cc1ncc2c(n1)CN(CC(=O)Nc1nncs1)CC2,-10.8
19,CCc1noc(CN2CCCN(C(C)=O)CC2)n1,-1.25
20,c1ncc2c(n1)CN(Cc1nc(-c3ccc4c(c3)OCO4)no1)CC2,-10.4
21,O=C(N[C@@H]1CN(Cc2ccccc2)C[C@@H]2CCCO[C@@H]21)C1CC1,-6.12
22,CN(CC(=O)N1CCc2[nH]c3ccccc3c2C1)CC1OCCO1,-1.63
23,CNC(=O)c1cccc(NCCOc2ccc(CC#N)cc2)c1C,-0.662

row,Structure (SMILES),cytotoxicity at 10 µM [%]
1,O=C1NCCN(Cc2cccnc2)C1CC(=O)N1CCc2n[nH]cc2C1 (stereo unspecified),-4.05
2,Cc1cc(NC(=O)c2ccc(F)cc2Cl)n(C)n1,-77.5
3,O=C(NCCC(=O)N1CCCC1)c1ccc(SCc2cccnc2)cc1,8.95
4,CCCOc1c(Cl)cc(C(=O)N2CCOC23CCN(C)CC3)cc1Cl,8.17
5,Cc1ccc(C(=O)N2CCC3(CCCCC3)C2)c(=O)[nH]1,-2.47
6,COc1cc(NCC(c2ccccn2)N(C)C)ncn1 (stereo unspecified),-57.4
7,Cc1cccc(N(CCC(N)=O)C(=O)c2ccnc(C)n2)c1,-8.47
8,Cc1nc(CN(C)C2CCN(CCCc3ccccc3)C2)no1 (stereo unspecified),-16.1
9,CC(C)OCc1nn(C)c2c1CCN(Cc1ccco1)C2,-115
10,OC[C@H]1CN2CCN(c3ccccn3)C[C@@H]2[C@@H]1c1ccccc1,-0.0603
11,O=C(CN1CCOC(Cn2cncn2)C1)NC(C1CC1)C1CC1 (stereo unspecified),-49.5
12,c1coc(CN2CCCn3c(nnc3Cn3cccn3)C2)c1,-0.945
13,Cc1ccc2c(n1)N(C)CCN(C(=O)C1CC1)C2,-2.15
14,O=C(Cn1cc(-c2ccccc2)ncc1=O)Nc1ncc[nH]1,5.89
15,Cc1cn2nc(N3CCCC3C(=O)N3CCSCC3)sc2n1 (stereo unspecified),10.9
16,Cc1c2c(C(F)F)cc(SCC(=O)O)nc2nn1C,-9.38
17,COc1cc(C2SC(C)=Nc3c2c(=O)[nH]n3C2CCCC2)ccc1O (stereo unspecified),3.54
18,NC(=O)C1CCN(c2nc3nccc(-c4ccccn4)c3c(=O)[nH]2)CC1,-9.24
19,Cc1ncsc1CN1CCOC(C)(C(=O)N(C)C)C1 (stereo unspecified),12.1
20,Cc1cc(CN2CCOC(Cn3nc(C)cc3C)C2)on1 (stereo unspecified),-5.81
21,Cc1ncc(C)c(N2CCC(Cc3ccc(Cl)cc3)(C(=O)O)CC2)n1,-6.28
22,Cn1ccnc1CN1CCCN(C(=O)CC(C2CC2)C2CC2)CC1,-19.8
23,CC(C)c1nc(C2CCCN(C(=O)Cn3ccccc3=O)C2)no1 (stereo unspecified),-16.3

row,Structure (SMILES),cytotoxicity at 10 µM [%]
1,Cc1ccc(F)cc1NC(=O)c1[nH]ncc1Br,15.7
2,Cc1csc(CCNC(=O)c2ccc(N(C)C)c(F)c2)n1,7.15
3,COc1cc2c(cc1CNC(=O)C(C)n1ccnc1C(C)C)CCC2 (stereo unspecified),0.719
4,Cc1nc(CN(Cc2ccccc2F)C2CCC2)no1,6.95
5,CCc1ccc(C(CNC(=O)c2c(C)noc2C)N(C)C)cc1 (stereo unspecified),-7.83
6,Cc1ncsc1CCN1CCN(C(=O)c2ccc(=O)[nH]c2)CC1,4.38
7,CC(=O)c1c(F)cccc1NCC(O)C1CC1 (stereo unspecified),13.4
8,CC(=O)N1N=C(c2ccccc2)OC1C(=O)NCCN(C(C)C)C(C)C (stereo unspecified),0.238
9,NC(=O)Nc1cccc(Oc2ccccn2)c1,4.39
10,Cc1noc(C)c1CN1C(=O)[C@@H]2CC[C@H]1CN(Cc1ccc(Cl)cc1)C2,6.22
11,NS(=O)(=O)c1cccnc1Nc1cccc(Cl)c1Cl,-2.19
12,COCCc1noc(CN2CCc3nn(C(C)C)c(=O)cc3C2)n1,-14.9
13,CCOC1CCCN(C(=O)c2cnc3c(cnn3C3CCCC3)c2)C1 (stereo unspecified),-3.74
14,CN(C)C(=O)NC1COC2(CCN(Cc3nccn3C)CC2)C1 (stereo unspecified),9.48
15,NC(=O)CN1CCC(NC(=O)c2ccn(-c3cccc(F)c3)n2)CC1,13.4
16,Cc1cn(CC(=O)NC2CCN(CC3CC3)CC2)c2ccccc12,0.951
17,Cc1ccc(CN2Cc3nnn(C)c3C(COCc3ccccn3)C2)s1 (stereo unspecified),7.8
18,O=C(c1ccc(F)cc1)N(CCCO)S(=O)(=O)c1cccs1,-6.24
19,Cc1nc(CN2CCCC(NCc3cccc(C(N)=O)c3)C2)no1 (stereo unspecified),-14.5
